Only a selection was taken, and hits are over-represented in it overall.
Insulin prom act – TRM-6 insulin promoter activation. AID 1296. activation, % at 2 µM. TRM-6 cells (human fetal islet line), insulin promoter eGFP reporter, imaging; plate-scaled: unstimulated 0, stimulated control 100. 0.81% of 130,000 active;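 active = activation at 2 µM above a set limit, confirmed on inspection of the cell images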;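 also: share of cells whose green reporter signal exceeds an intensity cutoff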
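test system = TRM-6 insulin promoter–eGFP reporter cells | benchmarks = stimulated versus unstimulated wells as plate controls | read-out basis = percent cells above green-intensity threshold, converted to percent activation versus plate controls | detection = fixed-cell fluorescence microscopy, eGFP plus Hoechst | incubation = tamoxifen pre-incubation 15 h overnight, then compound exposure 48 h at 37 °C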
A number is an active result; - = inactive.

SMILES	Insulin prom act
COCCNC(=O)c1ccc(NS(C)(=O)=O)cc1	-
COc1cc2c3nnc(-c4ccccc4)c-3cn(Cc3ccccc3F)c2cc1OC	525
O=C(CSc1nc2ccccc2c(=O)n1Cc1ccc(Cl)cc1)NCc1cccs1	-
CN(C)S(=O)(=O)c1ccc(C(=O)Nc2ccccc2F)cc1	-
CC(C(=O)Nc1ccc(S(=O)(=O)N2CCOCC2)cc1)N1CCN(c2ccccn2)CC1 (stereo not given)	-
COc1ccccc1COCC(O)CN(Cc1ccco1)Cc1ccccc1O (stereo not given)	-
COc1ccc(-c2nc(C)sc2C)cc1	419
Clc1cccc(Cl)c1-c1nnc2ccc(N3CCOCC3)nn12	-
Cc1ccc(C(=O)/C=C/Nc2ccccc2C(N)=O)cc1	-
Nc1c(C(=O)Nc2nc3ccccc3s2)sc2nc(-c3cccs3)ccc12	196
O=c1c2c(-c3ccc([N+](=O)[O-])cc3)csc2nc2n1CCC2	481.3
Cc1nc(N2CCN(S(=O)(=O)c3ccccc3)CC2)c2c3c(sc2n1)CC(C)CC3 (stereo not given)	-
COC(=O)Cc1c(C)c2c(O)cc(C)cc2oc1=O	-
COC(=O)c1cn(NC(=O)c2ccc([N+](=O)[O-])c(C)c2)c(=O)c2ccccc12	320
COc1ccccc1N1CCN(C(CNC(=O)c2ccc3c(c2)OCO3)c2cccnc2)CC1 (stereo not given)	-
O=C(C1CCN(C2CC(=O)N(c3cccc(Cl)c3)C2=O)CC1)N1CCCC1 (stereo not given)	-
O=C1c2ccccc2C(=O)c2c1oc(C(F)(F)F)c2C(=O)c1ccccc1	-
COc1ccc(-[n+]2c(C)cc(/C=C3\Sc4ccccc4N3C)cc2C)cc1	400
CCOC(=O)c1c(C)oc2ccc(OC(=O)c3cccs3)cc12	-
CC(C)c1ccc2[nH]c3c(c2c1)CCCC3=O	-
O=C(COC(=O)C1Cc2ccccc2CN1C(=O)c1ccccc1Cl)Nc1ccc(N2CCOCC2)cc1 (stereo not given)	-
COc1ccccc1CNCC(O)Cn1c2ccccc2c2ccccc21 (stereo not given)	-
COc1ccc(OC)c2sc(NNC(=O)C3COc4ccccc4O3)nc12 (stereo not given)	-
O=C(N=C1c2ccccc2CN1c1ccc(F)cc1)c1ccc(Cl)nc1	-
CCCS(=O)(=O)N1CCN=C1SCc1cccc2ccccc12	-
SMILES	Insulin prom act
CC(=O)c1cn(CC(=O)NCc2ccc3c(c2)OCO3)c2ccccc12	-
CC1=C(C(=O)NCCN2CCN(C)CC2)C2(CCC(C)CC2)OC1=O (stereo not given)	-
CCOC(=O)c1c(C)oc2ccc(NS(=O)(=O)c3ccc4c5c(cccc35)C(=O)N4)cc12	506
CCOCCCNC(=O)CN(Cc1ccc(Cl)cc1)S(C)(=O)=O	-
Nc1ccc(Br)cc1C(NCC(=O)O)c1ccccc1 (stereo not given)	-
CCN(CC)S(=O)(=O)c1ccc2c3c(cccc13)C(=O)N2	-
COc1ccc(NC(=O)CC2C(=O)N(Cc3ccccc3)C(=S)N2CCN2CCOCC2)cc1 (stereo not given)	333
Cc1[nH]c2ccccc2c1C1C(c2ccccc2)=NN=C(C(C)C)N1O (stereo not given)	-
O=C(CSc1nnc(-c2ccco2)o1)NC1CCCCC1	-
Cc1cccc(S(=O)(=O)Nc2ccc(C)c3c2OC(C)(C)C3)c1	-
Cc1ccc(C(=O)Nc2cccc(C(=O)NCc3ccco3)c2)cc1	-
Cc1ccc(C(=O)Nc2ccc3nc(C)sc3c2)s1	562
Cc1ccc(NC(=O)CCC(=O)OCC(F)(F)C(F)F)cc1	80.6
Cc1sc2ncn(Cc3ccccc3F)c(=O)c2c1C	-
Cc1cc(Cl)c(OCCN2C(=O)NC(C)(C)C2=O)c(Br)c1	538.5
CCOC(=O)C1=C(C)Nc2ccccc2N=C1NC(=O)Cc1ccc(Cl)c(Cl)c1	-
CCn1c(=O)c2ccccc2n2c(SCC(=O)NCc3cccs3)nnc12	136.4
CCCN(CC1CC1)C(=O)COc1ccccc1C(=O)NCc1ccccc1	-
Cc1noc(C)c1S(=O)(=O)N1CCCC(C(=O)NC2CCCCC2)C1 (stereo not given)	-
Cc1cccc(-n2c(=O)c3c(n4cnnc24)-c2ccccc2CC32CCCCC2)c1	-
COc1cc2[nH]c(=S)nc(NCCC(C)C)c2cc1OC	-
Cc1cc(C)c(NC(=O)Nc2ccccc2)c(Cl)c1	-
Cc1cc(=O)oc(C)c1C(=O)NCCCN1CCN(c2ccc(F)cc2)CC1	-
COC(=O)c1cn(NC(=O)c2ccc(OC)c(OC)c2)c(=O)c2ccccc12	-
CCCN1CCC(N(C)CCc2ccc(OC)c(OC)c2)CC1	127
SMILES	Insulin prom act
Fc1cc(F)cc(NC(=S)NN2CCOCC2)c1	-
CC(C)c1ccc(NC2(C#N)C(=O)Nc3ccccc32)cc1 (stereo not given)	80.6
O=C(O)c1ccc(NC(=O)C2(c3ccccc3)CCOCC2)cc1	494
CN(C)CCCn1c(NCc2ccc3c(c2)OCO3)nc2ccccc21	-
Cc1nn(-c2ccc(C(=O)O)cc2)c(C)c1Oc1ccccc1O	-
CCC(C)NC(=O)c1cc(C)no1 (stereo not given)	121
O=C(CN1C(=O)c2cccc3cccc(c23)C1=O)N1CCOCC1	-
COc1cccc(C2CC(c3ccc(NS(C)(=O)=O)cc3)=NN2C(=O)c2ccccc2)c1OC (stereo not given)	-
CCn1c(SCC(=O)NCc2cccs2)nc2c1c(=O)n(C)c(=O)n2C	-
CCN1CCN(CCCNC(=O)c2ccc(/C=C3/Sc4ccccc4N(Cc4ccccc4F)C3=O)cc2)CC1	-
CCOCCn1c(CN2CCC(Cc3ccccc3)CC2)nc2c1c(=O)n(C)c(=O)n2C	-
O=[N+]([O-])c1ccc(-c2ccn[nH]2)o1	-
Cc1cc(NC(=NC2CC2)c2ccccc2)n(-c2ccccc2)n1	-
O=C(COc1ccccc1-c1ccccc1)N/N=C/c1ccc2ccccc2c1	-
COc1cc2nc(CN3CCC(Cc4ccccc4)CC3)[nH]c(=O)c2cc1OC	-
CC(C)CN(C(=O)CSc1nncn1-c1ccccc1)c1c(N)n(CC(C)C)c(=O)[nH]c1=O	-
COc1ccc(CNc2cc(NCCCO)c([N+](=O)[O-])c3nonc23)cc1	-
Clc1ccc(COc2ccccc2-c2ccnc3ncnn23)cc1	-
O=C(CCCN1C(=O)CCC1=O)Nc1ccc2c(c1)OCCO2	-
C#CCn1c(S(=O)(=O)Cc2ccc(OC)cc2)nc(-c2ccccc2)c1-c1ccccc1	-
Clc1ccc(CNC23CN4CN(CN(C4)C2)C3)c(Cl)c1	-
Cc1[nH]cc(Br)c(=O)c1Oc1ncc(C(F)(F)F)cc1Cl	-
CCOc1ccccc1-n1c(=O)c2ccccc2c2ccccc2c1=O	-
CCOC(=O)c1ccc(NS(=O)(=O)N2CCCCCC2)cc1	-
O=C1/C(=C/c2ccco2)N=C(N2CCCCC2)N1c1ccccc1	-
COc1ccccc1N1CCN(C(CNS(=O)(=O)c2ccccc2)c2cccnc2)CC1 (stereo not given)	-
CCc1ccc(/C=C/C(=O)c2cc(Br)ccc(=O)c2O)cc1	-
NC(=O)C1(N2CCCCC2)CCN(Cc2ccccc2Cl)CC1	456
N#CC1=C(N)C(C#N)(C#N)[C@H](c2ccoc2)[C@H]2CN(Cc3ccccc3)CC=C12	212.5
O=C(C1CCCO1)N1CCN(S(=O)(=O)c2cccc3nsnc23)CC1 (stereo not given)	-
